Measurements as given in ChEMBL document CHEMBL3817745, “Structure-Activity Relationship for the 4(3H)-Quinazolinone Antibacterials” (J Med Chem, 2016).
Converted amounts (≈) assume the structure as drawn. The source made the active and inactive calls. The rule behind the calls is not given here.

Legend:
[1] = Terminal half life in ICR mouse peritonitis model infected with methicillin resistant Staphylococcus aureus ATCC 27660 at 10 mg/kg, iv administered as single dose by UPLC analysis; assay type: ADME, organism-based; settings: ICR, in vivo, read-out: beta t1/2
Streptococcus oralis = assay: Antibacterial activity against Streptococcus oralis ATCC 9811 incubated for 16 to 20 hrs by microdilution method; assay type: functional
Method in brief: (§1)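 CLSI broth microdilution. 2-fold serial dilutions were made in cation-adjusted Mueller–Hinton broth, with 5% lysed horse blood added for Streptococcus strains, in triplicate. Inoculum 5×10^5 CFU/mL. Plates incubated 36 °C for 16–20 h. MIC taken as the lowest concentration visibly inhibiting growth.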

[2] = AUC (0 to last) in ICR mouse peritonitis model infected with methicillin resistant Staphylococcus aureus ATCC 27660 at 10 mg/kg, iv administered as single dose measured up to 8 hrs by UPLC analysis; assay type: ADME, organism-based; parameters: dose 10 mg/kg, time 0 - last, route intravenous; settings: ICR, in vivo
Method in brief: (§2)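 Fast PK: female ICR mice (n = 2 per time point) given single tail-vein iv injection at 5, 10 or 20 mg/kg in 25% DMSO/65% propylene glycol/10% water (2.5, 5 or 10 mg/mL); terminal cardiac blood at 5 min, 40 min, 2, 4, 8 h; plasma analysed by UPLC with internal standard calibration.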

[3] = Volume of distribution in ICR mouse peritonitis model infected with methicillin resistant Staphylococcus aureus ATCC 27660 at 10 mg/kg, iv administered as single dose measured up to 24 hrs by UPLC analysis; assay type: ADME, organism-based; settings: ICR, in vivo
Staphylococcus aureus [4] = assay: […] activity against methicillin-resistant Staphylococcus aureus NRS70; assay type: functional; settings: read-out: MBC99.9
Staphylococcus aureus [5] = assay: […] activity against multidrug resistant Staphylococcus aureus ATCC 27660; assay type: functional; settings: read-out: MBC99.9
Staphylococcus aureus [6] = assay: Antibacterial activity against methicillin resistant Staphylococcus aureus ATCC 27660 infected in iv dosed ICR mouse model of peritonitis assessed as mouse survival administered at 30 mins and 4.5 hrs post infection measured for 48 hrs; assay type: functional; settings: ATCC 27660, iv
Enterococcus faecium = assay: Antibacterial activity against Enterococcus faecium NCTC 7171 incubated for 16 to 20 hrs by microdilution method; assay type: functional; method in brief: as §1
[7] = AUC (0 to last) in ICR mouse peritonitis model infected with methicillin resistant Staphylococcus aureus ATCC 27660 at 10 mg/kg, po administered as single dose through gavage measured after 30 hrs by UPLC analysis; assay type: ADME, organism-based; parameters: dose 10 mg/kg, time 0 - last, route oral; settings: ICR, in vivo
Method in brief: (§3)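 Female ICR mice, single 10 mg/kg oral gavage in 25% DMSO/55% propylene glycol/20% PBS (2.5 mg/mL); n = 3 per time point; terminal blood 0.5–30 h; plasma protein-precipitated with acetonitrile containing internal standard, quantified by UPLC-UV or MRM against mouse-plasma calibration curve (0–50 μg/mL).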

[8] = AUC (0 to infinity) in ICR mouse peritonitis model infected with methicillin resistant Staphylococcus aureus ATCC 27660 at 10 mg/kg, iv administered as single dose by UPLC analysis; assay type: ADME, organism-based; parameters: dose 10 mg/kg, time infinity, route intravenous; settings: ICR, in vivo
Pseudomonas aeruginosa = assay: Antibacterial activity against Pseudomonas aeruginosa […] incubated for 16 to 20 hrs by microdilution method; assay type: functional; method in brief: as §1
[9] = Terminal half life in ICR mouse peritonitis model infected with methicillin resistant Staphylococcus aureus ATCC 27660 at 10 mg/kg, po administered as single dose through gavage by UPLC analysis; assay type: ADME, organism-based; settings: ICR, in vivo, read-out: beta t1/2; method in brief: as §3
[10] = Hemolytic activity against human RBC at 64 ug/ml relative to control; assay type: ADME, cell-based, Erythrocyte; settings: red blood cells, read-out: Activity
Method in brief: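 Hemolysis was measured at a fixed 64 μg/mL on a 10% red-cell suspension from heparinized human blood. Triton-X served as the positive control, and results are given as percent hemolysis.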

[11] = AUC (0 to infinity) in ICR mouse peritonitis model infected with methicillin resistant Staphylococcus aureus ATCC 27660 at 10 mg/kg, po administered as single dose through gavage by UPLC analysis; assay type: ADME, organism-based; parameters: dose 10 mg/kg, route oral, time infinity; settings: ICR, in vivo; method in brief: as §3
[12] = system: Staphylococcus epidermidis; assay: Antibacterial activity against Staphylococcus epidermidis ATCC 35547 incubated for 16 to 20 hrs by microdilution method; assay type: functional; method in brief: as §1
[13] = Drug level in uninfected thighs of ICR mouse neutropenic thigh model of methicillin-resistant Staphylococcus aureus NRS70 infection at 20 mg/kg, sc tid administered every 8 hrs starting from 1 hr post infection and measured 7 hrs post last dose by UPLC analysis; assay type: ADME, organism-based; settings: read-out: Drug uptake
Method in brief: (§4)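 Neutropenic thigh model (cyclophosphamide 200 mg/kg ip, NRS70 im), sc doses at 1, 9 and 17 h; at 24 h cardiac blood and uninfected thigh taken (n = 8 per group); thigh homogenate supernatant and plasma acetonitrile-quenched with internal standard, analysed by UPLC with MRM detection.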

[14] = Cmax in ICR mouse peritonitis model infected with methicillin resistant Staphylococcus aureus ATCC 27660 at 10 mg/kg, po administered as single dose through gavage measured at 1 hr post dose by UPLC analysis; assay type: ADME, organism-based; parameters: dose 10 mg/kg, route oral; settings: in vivo
[15] = Protein binding in human plasma at 10 uM after 6 hrs by UPLC based equillibrium dialysis method; assay type: ADME, cell-free; settings: read-out: PPB (converted)
Staphylococcus aureus [16] = assay: Antibacterial activity against methicillin-resistant Staphylococcus aureus NRS70 in ICR mouse neutropenic thigh infection model assessed as reduction in bacterial load at 20 mg/kg, sc tid administered every 8 hrs starting from 1 hr post infection and measured 7 hrs post last dose; assay type: functional, organism-based
Method in brief: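 Female ICR mice (n = 8 per group) made neutropenic with ip cyclophosphamide 200 mg/kg at 4 days and 1 day pre-infection; 100 μL NRS70 (~1×10^6 CFU/mL in brain–heart infusion) injected im into right thigh; sc doses at 1, 9, 17 h; thighs harvested at 24 h, homogenized, plated in triplicate on LB agar; log10 CFU/g.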

Mus musculus = assay: Tmax in ICR mouse peritonitis model infected with methicillin resistant Staphylococcus aureus ATCC 27660 at 10 mg/kg, po administered as single dose through gavage by UPLC analysis; assay type: ADME, organism-based; settings: in vivo; method in brief: as §3
[17] = Plasma concentration in ICR mouse neutropenic thigh model of methicillin-resistant Staphylococcus aureus NRS70 infection at 20 mg/kg, sc tid administered every 8 hrs starting from 1 hr post infection and measured 7 hrs post last dose by UPLC analysis; assay type: ADME, organism-based; method in brief: as §4
Enterococcus faecalis [18] = assay: Antibacterial activity against methicillin-susceptible Enterococcus faecalis ATCC 29212 incubated for 16 to 20 hrs by microdilution method; assay type: functional; method in brief: as §1
Escherichia coli = assay: Antibacterial activity against Escherichia coli ATCC 25922 incubated for 16 to 20 hrs by microdilution method; assay type: functional; method in brief: as §1
Acinetobacter baumannii = assay: Antibacterial activity against Acinetobacter baumannii ATCC 17961 incubated for 16 to 20 hrs by microdilution method; assay type: functional; method in brief: as §1
Bacillus licheniformis = assay: Antibacterial activity against Bacillus licheniformis ATCC 12759 incubated for 16 to 20 hrs by microdilution method; assay type: functional; method in brief: as §1
Klebsiella pneumoniae = assay: Antibacterial activity against Klebsiella pneumoniae ATCC 700603 incubated for 16 to 20 hrs by microdilution method; assay type: functional; method in brief: as §1
[19] = system: Staphylococcus haemolyticus; assay: Antibacterial activity against Staphylococcus haemolyticus ATCC 29970 incubated for 16 to 20 hrs by microdilution method; assay type: functional
Bacillus cereus = assay: Antibacterial activity against Bacillus cereus ATCC 13061 incubated for 16 to 20 hrs by microdilution method; assay type: functional; method in brief: as §1
Staphylococcus aureus [20] = assay: Antibacterial activity against vancomycin/methicillin-resistant Staphylococcus aureus VRS1 clinical isolate incubated for 16 to 20 hrs by microdilution method; assay type: functional
Staphylococcus aureus [21] = assay: Antibacterial activity against vancomycin/methicillin-resistant Staphylococcus aureus VRS2 clinical isolate incubated for 16 to 20 hrs by microdilution method; assay type: functional
HepG2 = assay: Cytotoxicity against human HepG2 cells incubated for 16 hrs by XTT assay; assay type: cell-based; settings: HepG2, 16 h
Method in brief: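 HepG2 cells were tested with an XTT viability read-out, in triplicate. IC50 was obtained by nonlinear regression.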

Streptococcus pyogenes = assay: Antibacterial activity against Streptococcus pyogenes ATCC 49399 incubated for 16 to 20 hrs by microdilution method; assay type: functional; method in brief: as §1
Staphylococcus aureus [22] = assay: Antibacterial activity against mecA-positive multidrug resistant Staphylococcus aureus COL NRS100 incubated for 16 to 20 hrs by microdilution method; assay type: functional
[23] = Clearance in ICR mouse peritonitis model infected with methicillin resistant Staphylococcus aureus ATCC 27660 at 10 mg/kg, iv administered as single dose measured up to 8 hrs by UPLC analysis; assay type: ADME, organism-based; settings: in vivo; method in brief: as §2
Staphylococcus aureus [24] = assay: Antibacterial activity against mecA-positive multidrug resistant Staphylococcus aureus NRS119 incubated for 16 to 20 hrs by microdilution method; assay type: functional
[25] = Oral bioavailability in ICR mouse peritonitis model infected with methicillin resistant Staphylococcus aureus ATCC 27660 at 10 mg/kg administered as single dose through gavage by UPLC analysis; assay type: ADME, organism-based; settings: ICR, in vivo; method in brief: as §3
Staphylococcus aureus [26] = assay: Antibacterial activity against mecA-positive multidrug resistant Staphylococcus aureus NRS120 incubated for 16 to 20 hrs by microdilution method; assay type: functional
Enterococcus faecalis [27] = assay: Antibacterial activity against vancomycin-resistant Enterococcus faecalis 99 clinical isolate incubated for 16 to 20 hrs by microdilution method; assay type: functional
Klebsiella aerogenes = assay: Antibacterial activity against Enterobacter aerogenes ATCC 35029 incubated for 16 to 20 hrs by microdilution method; assay type: functional; method in brief: as §1

## N#Cc1ccc(/C=C/c2nc3ccccc3c(=O)n2-c2cccc(C(=O)O)c2)cc1
[1]
  half-life: ≥ 20 h
Streptococcus oralis
  MIC: > 128 µg/mL
[2]
  AUC(0-t) at 8 h: 19700 ng·h/mL
[3]
  Vd: 0.3 L/kg
Staphylococcus aureus [4]
  MBC: 32 µg/mL (≈ 81.3 µM)
Staphylococcus aureus [5]
  MBC: 64 µg/mL (≈ 163 µM)
Staphylococcus aureus [6]
  ED50: 9.4 mg/kg
Enterococcus faecium
  MIC: > 128 µg/mL
[7]
  AUC(0-t) at 30 h: 6800 ng·h/mL
[8]
  AUC(0-inf): 24300 ng·h/mL
Pseudomonas aeruginosa
  MIC: ≥ 16 µg/mL
[9]
  half-life: > 20 h
[10]
  hemolysis at 64 ug/ml: < 1%
[11]
  AUC(0-inf): 12300 ng·h/mL
[12]
  MIC: 1 µg/mL (≈ 2.54 µM)
[13]
  concentration at 7 h: 24 ng/mL
[14]
  Cmax: 1300 ng/mL
[15]
  fraction unbound at 6 h, 10 µM: 0.035
Staphylococcus aureus [16]
  Activity: inactive
Mus musculus
  Tmax: 1 h
[17]
  concentration at 7 h: 1130 ng/mL
Enterococcus faecalis [18]
  MIC: > 128 µg/mL
Escherichia coli
  MIC: ≥ 16 µg/mL
Acinetobacter baumannii
  MIC: ≥ 16 µg/mL
Bacillus licheniformis
  MIC: > 128 µg/mL
Klebsiella pneumoniae
  MIC: ≥ 16 µg/mL
[19]
  MIC: 1 µg/mL (≈ 2.54 µM)
Bacillus cereus
  MIC: > 128 µg/mL
Staphylococcus aureus [20]
  MIC: 16 µg/mL (≈ 40.7 µM)
Staphylococcus aureus [21]
  MIC: 2 µg/mL (≈ 5.08 µM)
HepG2
  IC50: 62.9 µg/mL (≈ 160 µM)
Streptococcus pyogenes
  MIC: > 128 µg/mL
Staphylococcus aureus [22]
  MIC: 16 µg/mL (≈ 40.7 µM)
[23]
  clearance: 6.9 mL/min/kg
Staphylococcus aureus [24]
  MIC: 8 µg/mL (≈ 20.3 µM)
[25]
  bioavailability: 50%
Staphylococcus aureus [26]
  MIC: 8 µg/mL (≈ 20.3 µM)
Enterococcus faecalis [27]
  MIC: > 128 µg/mL
Klebsiella aerogenes
  MIC: ≥ 16 µg/mL
